Read-outs that look alike come from different tables or passages of the source.
Key:
[1] = target: exogenous bovine Xa (Bos taurus, UniProt P00743); assay: Plasma concentration by functional anti-Xa test in orthopaedic patients; assay type: in vivo; details: for range of concentrations observed with the anti-Xa functional tests: T0, before starting the treatment
[2] = tested on: activated partial thromboplastin clotting time (aPTT); assay: Activated partial thromboplastin time; assay type: in vivo, human; details: at peak concentration and at steady state (T2–T3)
How it was run: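 Blood drawn the day before surgery (T0), then 2 h ± 10 min post-dose on day 4 ± 1 (T2) and day 7 ± 1 (T3). aPTT (s) run on an automated coagulation analyser. Reported as median and 25th–75th percentiles; Wilcoxon signed-rank test for repeated measures.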

[3] = assay type: in vivo, human
[4] = healthy Japanese individuals, cited from earlier work

Chain of exogenous bovine Xa (P00743 234-492 limits assumed): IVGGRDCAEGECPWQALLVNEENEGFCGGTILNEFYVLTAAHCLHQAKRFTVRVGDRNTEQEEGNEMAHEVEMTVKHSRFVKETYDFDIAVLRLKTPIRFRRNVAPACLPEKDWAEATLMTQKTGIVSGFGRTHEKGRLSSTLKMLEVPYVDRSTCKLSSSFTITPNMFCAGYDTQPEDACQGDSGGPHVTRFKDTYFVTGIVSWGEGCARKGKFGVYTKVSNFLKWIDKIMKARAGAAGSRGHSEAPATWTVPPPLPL
Chain of exogenous bovine Xa (P00743 41-180 limits assumed): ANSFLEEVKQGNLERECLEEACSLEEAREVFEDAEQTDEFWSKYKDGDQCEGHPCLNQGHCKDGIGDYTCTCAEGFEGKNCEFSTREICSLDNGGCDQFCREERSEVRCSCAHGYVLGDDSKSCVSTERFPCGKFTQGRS

SMILES	range of concentrations observed with the anti-Xa functional tests [1]	mean increase in aPTT [2]	interindividual variation in the Cmax (coefficient of variation) ([3]; T1, first intake the day after surgery)	plasma concentration by anti-Xa functional assay, arithmetic mean and SD ([1]; T0 (D−1), before starting the treatment)	Cmax ([3]; human, plasma, oral, 2.5 mg)	minimum period before reaching the steady state ([4]; 2.5 mg twice daily)	Cmax ([4]; after 7 days of 2.5-mg twice-daily treatment)	Cmax ([4]; after a first intake of 2.5 mg)
O=C(NC[C@H]1CN(c2ccc(N3CCOCC3=O)cc2)C(=O)O1)c1ccc(Cl)s1 [Rivaroxaban]	0 to 25 ng/mL	15 s	around 100%	–	–	–	–	–
COc1ccc(-n2nc(C(N)=O)c3c2C(=O)N(c2ccc(N4CCCCC4=O)cc2)CC3)cc1 [Apixaban]	0 to 24 ng/mL	6 s	–	6 ± 7.5 ng/mL	75 ± 37 ng/mL	≥ 3 treatment days	84 ng/mL	51 ± 25 ng/mL

— publication PMC4664024 (Blood Coagulation & Fibrinolysis, 2015)
